Measurements collected from several papers.
NT5E: 5'-nucleotidase (NT5E, Homo sapiens, UniProt P21589)
MAP4K5: Mitogen-activated protein kinase kinase kinase kinase 5 (MAP4K5, Homo sapiens, UniProt Q9Y4K4)
PDGFRA: Platelet-derived growth factor receptor alpha (PDGFRA, Homo sapiens, UniProt P16234)
XDH: Xanthine dehydrogenase/oxidase (XDH, Bos taurus, UniProt P80457)

Compound	target	test	setting	endpoint	value
Cc1cc(C)c(C#N)c(SCC(=O)Nc2cccnc2)n1	NT5E	enzyme activity, inhibitor	10 µM	inhibition	5%
CC(=O)ON=C1C=CC(=C(C#N)c2ccccc2)C=C1	Dual specificity tyrosine-phosphorylation-regulated kinase 1A (Dyrk1a, Rattus norvegicus, UniProt Q63470)	enzyme activity, inhibitor, ADP detection	20 µM	activity vs control	101%
C1=C/COCc2cc(ccc2OCCN2CCCC2)Nc2nccc(n2)-c2cccc(c2)COC/1	MAP4K5	binding	0.1 µM	remaining binding	90%
N#Cc1ccc(NC(=O)Nc2ccccc2)cc1	PDGFRA	cell-free assay, competition with immobilised ligand	25 µM	remaining binding	92%
NC/C(=C\F)COc1cccc(Cn2c(=S)[nH]c(=O)c3[nH]cnc32)c1	Lactoperoxidase (LPO, Bos taurus, UniProt P80025)	enzyme activity, inhibitor	20 µM	remaining activity	14.2%
COC(=O)c1ccc(NC(=O)c2sc3nc(-c4ccccc4)cc(C(F)(F)F)c3c2N)cc1	NT5E	enzyme activity, inhibitor, HPLC	10 µM	inhibition	94%
CC(C)(O)c1coc(S(=O)(=O)NC(=O)c2cc3ccccc3n2Cc2ccc(Br)c3ccccc23)c1	XDH	enzyme activity, inhibitor, absorbance	10 µM	inhibition	1.21%
Cc1cc(C)c(C#N)c(SC=CC(=O)Nc2ccon2)n1	NT5E	enzyme activity, inhibitor	10 µM	inhibition	34%
CCCCC(=O)Nc1ccc(-c2ccc3ncn(CCC)c(=O)c3c2)cn1	MAP4K5	binding, competition with immobilised ligand	0.5 µM	remaining binding	92%
COCCOCCOCCNC(=O)CSc1nc(-c2ccccc2)cc(C(F)(F)F)c1C#N	NT5E	enzyme activity, inhibitor	10 µM	inhibition	-20%
Oc1ncnc2[nH]ncc12	XDH	enzyme activity, inhibitor	250 µg/mL	inhibition	99.3%
COc1ccc2oc(-c3ccc4nc(N)oc4c3)c/c(=N\c3ccccc3NC(=O)CCN)c2c1	Platelet-derived growth factor receptor alpha (PDGFRA, Homo sapiens, UniProt P16234, D842V)	enzyme activity, inhibitor	1 µM	remaining activity	91%
O=C(NS(=O)(=O)c1ccccc1)c1cc2ccccc2n1Cc1ccc(Br)c2ccccc12	XDH	enzyme activity, inhibitor, absorbance	10 µM	inhibition	20.3%
C#Cc1cnc(Nc2ccnc(CO)c2)nc1Nc1ccccc1S(C)(=O)=NC#N (stereo not drawn)	PDGFRA	cell-free assay	1 µM	remaining signal	58%
Cc1cc(C)c(C#N)c(SCC(=O)Nc2ccon2)n1	NT5E	enzyme activity, inhibitor	10 µM	inhibition	3%
